Substitutions are numbered along the chain they refer to. Read-outs that look alike come from different tables or passages of the source.
How the values were obtained:
GK-WT = test: Change of tryptophan fluorescence yield of GK-WT on adding glucose or glycerol; type: binding, human
GK-W99 (W167F/W257F) = biological target: T1, GK-W99 (W167F/W257F) (Homo sapiens, UniProt P35557, W167F/W257F); test: Change of tryptophan fluorescence yield of GK-W99 on adding glucose or glycerol; type: binding; settings: GK-W99, 95% glycerol/buffer (v/v)
T1 sequence (P35557 1-465 W167F/W257F): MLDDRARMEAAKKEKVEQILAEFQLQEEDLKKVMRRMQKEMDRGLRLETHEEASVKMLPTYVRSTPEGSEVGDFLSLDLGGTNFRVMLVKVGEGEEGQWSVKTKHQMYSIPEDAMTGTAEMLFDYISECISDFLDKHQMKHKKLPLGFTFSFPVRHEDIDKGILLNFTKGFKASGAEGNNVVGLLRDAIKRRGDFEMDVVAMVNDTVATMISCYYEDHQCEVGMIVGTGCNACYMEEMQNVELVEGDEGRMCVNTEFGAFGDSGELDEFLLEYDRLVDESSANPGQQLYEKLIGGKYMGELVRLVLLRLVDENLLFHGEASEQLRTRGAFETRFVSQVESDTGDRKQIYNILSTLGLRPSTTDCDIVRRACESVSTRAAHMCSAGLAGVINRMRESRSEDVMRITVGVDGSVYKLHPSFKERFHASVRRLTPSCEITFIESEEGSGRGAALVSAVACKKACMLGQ
Method in brief: (§1)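 Recombinant human β-cell glucokinase single-Trp variant, made as a GST fusion in E. coli, cleaved with factor Xa, and repurified. Buffer was 20 mM K phosphate, 50 mM KCl, 1 mM EDTA, 1 mM DTT, pH 7.2, with or without 100 mM D-glucose or 95% glycerol (v/v). Excitation 295 nm, emission 300–500 nm, 20 °C. Quantum yield was measured against NATA (φ 0.14) in water at A < 0.05, with refractive-index correction. The ratio is with/without additive.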

GK-W167 (W99R/W257F) = biological target: T2, GK-W167 (W99R/W257F) (Homo sapiens, UniProt P35557, W257F/W99R); test: Change of tryptophan fluorescence yield of GK-W167 on adding glucose or glycerol; type: binding
T2 sequence (P35557 1-465 W99R/W257F): T1 sequence (P35557 1-465 W167F/W257F) with W99R, F167W
Method in brief: as §1

GK-W257 (W99R/W167F) = biological target: T3, GK-W257 (W99R/W167F) (Homo sapiens, UniProt P35557, W167F/W99R); test: Change of tryptophan fluorescence yield of GK-W257 on adding glucose or glycerol; type: binding; settings: GK-W257, 95% glycerol/buffer (v/v)
T3 sequence (P35557 1-465 W99R/W167F): T1 sequence (P35557 1-465 W167F/W257F) with W99R, F257W
Method in brief: as §1

[1] = biological target: T4, GK-W65 (W99R/W167F/W257F/T65W) (Homo sapiens, UniProt P35557, T65W/W167F/W257F/W99R); test: Change of tryptophan fluorescence yield of GK-W65 on adding glucose or glycerol; type: binding; settings: GK-W65, 95% glycerol/buffer (v/v)
T4 sequence (P35557 1-465 T65W/W99R/W167F/W257F): T1 sequence (P35557 1-465 W167F/W257F) with T65W, W99R
Method in brief: as §1

[2] = biological target: T5, GK-WT (recombinant wild type human β-cell glucokinase) (Homo sapiens, UniProt P35557); test: D-glucose binding to GK-WT by tryptophan fluorescence titration
T5 sequence (P35557 1-465): T1 sequence (P35557 1-465 W167F/W257F) with F167W, F257W
Method in brief: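 Recombinant human wild-type β-cell glucokinase was titrated with D-glucose in K-phosphate buffer, pH 7.2, with or without cosolvent, and read by Trp fluorescence at 20 °C (excitation 295 nm, emission 300–500 nm). Fluorescence was fitted to F = F0 + (Fsat − F0)[glucose]/([glucose] + Kd) to give Kd and F/F0, the intensity at glucose saturation over the intensity without glucose.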

Row | (Φf)/Φ0 observed, fluorescence quantum yield with/without (times) (GK-W99 (W167F/W257F)) | (Φf)/Φ0 observed, fluorescence quantum yield with/without (times) (GK-W99 (W167F/W257F); listed as Glycerol) | (Φf)/Φ0 observed, fluorescence quantum yield with/without (times) (GK-W167 (W99R/W257F); GK-W167, 95% glycerol/buffer (v/v)) | (Φf)/Φ0 observed, fluorescence quantum yield with/without (times) (GK-W257 (W99R/W167F)) | (Φf)/Φ0 observed, fluorescence quantum yield with/without (times) [1] | F/F0 upon D-glucose binding ([2]; 1 M sucrose) | F/F0 upon D-glucose binding ([2]; 1 M trehalose) | F/F0 upon D-glucose binding ([2]; 2 M L-glucose) | F/F0 upon D-glucose binding ([2]; 20% glycerol) | Kd ([2]; D-glucose binding KD, 1 M sucrose) [µM] | Kd ([2]; D-glucose binding KD, 1 M trehalose) [µM] | Kd ([2]; D-glucose binding KD, 2 M L-glucose) [µM] | Kd ([2]; read-out: D-glucose binding KD, PO4 buffer pH 7.2, 20 °C) [µM] | (Φf)/Φ0 observed, fluorescence quantum yield with/without (times) (GK-W167 (W99R/W257F); GK-W167, 100 mM D-glucose in buffer, listed as Glucose) | (Φf)/Φ0 observed, fluorescence quantum yield with/without (times) (GK-W167 (W99R/W257F); GK-W167, 100 mM D-glucose in buffer, listed as glucose) | SMILES | (Φf)/Φ0 observed, fluorescence quantum yield with/without (times) (GK-WT; 95% glycerol/buffer (v/v)) | (Φf)/Φ0 observed, fluorescence quantum yield with/without (times) (GK-WT; 100 mM D-glucose in buffer, listed as Glucose) | (Φf)/Φ0 observed, fluorescence quantum yield with/without (times) (GK-WT; 100 mM D-glucose in buffer, listed as glucose)
1 | over 4.6 | 4.6 | ~2.3 | 1.3 | 1.1 | – | – | – | – | – | – | – | – | – | – | OCC(O)CO [glycerol] | 2.6 | – | –
2 | – | – | – | – | – | 1.74 | 1.71 | 1.63 | 1.74 | 3570 | 1750 | 1120 | 7390 | 1.8 | about 1.8 | OC[C@H]1OC(O)[C@H](O)[C@@H](O)[C@@H]1O (stereo partly drawn) [D-glucose] | – | 2.0 | ~2

— publication PMC6025808 (Journal of fluorescence, 2017)
